Only some compounds are listed: those with a hit (about 8.4% of all), similar ones and a draw of the others.
PostGolgi ctrl: inhibits growth of the yeast control strain. AID 738. 98,000 tested, 5% active. efflux-deficient yeast background strain, growth absorbance A615, 16 h. inhibition, % at 10 µM
PostGolgi yeast: growth inhibition of a yeast mutant, post-Golgi transport screen | post-Golgi transport phenotypic cell assay | inhibition, % at 10 µM | 98,000 tested, 0.9% active | AID 739;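 also: yeast cells grown in 1536-well plates; yeast grown about 18 h at 30C before absorbance read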
E coli WT exp: E. coli BW25113 growth inhibition, expanded screen. OD600 absorbance. growth inhibition, % at 100 µM. 98,000 tested, 0.15% active. AID 710;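 active = growth inhibition above about 50% at one test dose, limit read from the data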;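 also: growth measured after 20 h incubation at 37 °C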
Ecoli tolC: E. coli tolC mutant growth inhibition; AID 573; E. coli BW25113 tolC mutant growth, OD615; 65,000 tested, 2.2% active; growth inhibition, % at 10 µM (by protocol);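 active = growth inhibition at or above a cutoff equal to the mean over every tested compound plus 3 SD, cut at about 60% in these data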;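 also: growth measured after 20 h incubation at 37 °C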
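Test system: tolC-deleted E. coli BW25113 | Medium: LB with kanamycin 50 µg/mL | Compound dosing: Single concentration, 10 µM final per compound | Schedule: 37 °C, 20 h exposure | Measured by: OD at 615 nm | Evaluation: Percent growth inhibition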
Cav32 inh: blocks human Cav3.2 T-type calcium channel; Cav3.2-expressing cells, Fluo-4 calcium fluorescence FDSS; hits give low values; 100,000 tested, 4% active; AID 449739; B-score at 10 µM;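 active = single-dose well whose peak fluorescence ratio is a statistical outlier from its plate by either plate-standardised score or position-corrected B-score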
Large screens that a line does not name were inactive. Rule as the data show it, unless noted: active = inhibition above about 30%; inactive = the rest.

N#Cc1ccc(-c2ccc(F)cc2)nc1SCC(=O)Nc1sc2c(c1C#N)CCC2	none (no result: Ecoli tolC)
O=C(CN1CCCN(S(=O)(=O)c2ccc(Br)cc2)CC1)Nc1ccc2cn[nH]c2c1	none (no result: PostGolgi ctrl, PostGolgi yeast, E coli WT exp)
Cc1ccc(-n2nnnc2SC(C)C(N)=O)c(C)c1 (configuration not stated)	none
O=C(Nc1ccccc1C(=O)N1CCN(Cc2ccccc2)CC1)c1ccccn1	none
CCCCCCn1c(N2CCN(c3ccccc3)CC2)nc2c1c(=O)[nH]c(=O)n2C	Cav32 inh -5.71
Brc1ccccc1Cn1c(-c2cncs2)nc2ccccc21	PostGolgi ctrl 63, Ecoli tolC 62
Fc1ccc(COc2ccc(/C=N/n3cnnc3)cc2)cc1	PostGolgi ctrl 35
Cc1ccc(CN2CC34C=CC(O3)C(C(=O)NCc3ccc5c(c3)OCO5)C4C2=O)cc1 (configuration not stated)	none
COc1ccc2c(c1)sc1nc(-c3ccccc3)cn12	Ecoli tolC 99
O=C(O)c1cc(Cl)c(Cl)cc1C(=O)N1CCOCC1	none (no result: PostGolgi ctrl, PostGolgi yeast, E coli WT exp)
O=C(CCC1N=C2c3ccccc3N=C(SCc3ccccc3Cl)N2C1=O)NCc1ccco1 (configuration not stated)	PostGolgi ctrl 36.8, Cav32 inh -4.19
COc1ccc(S(=O)(=O)N2CC3C4C=CC(C4)C3C2)cc1 (configuration not stated)	PostGolgi ctrl 47
N=c1n(CCN2CCCCC2)c2ccccc2n1CC(O)c1ccc(Cl)c(Cl)c1 (configuration not stated)	E coli WT exp 98 (no result: Ecoli tolC)
CCOC(=O)[C@@H]1[C@H]2COc3ccccc3[C@@H]2N2C(=O)N(c3ccc(F)cc3)C(=O)[C@]12C	none (no result: PostGolgi ctrl, PostGolgi yeast, E coli WT exp, Ecoli tolC)
CC(C)(C)c1ccc(S(=O)(=O)N2CC(=O)Nc3ccccc32)cc1	none (no result: Ecoli tolC)
Cc1cc(C)c2c(N)c3ccccc3nc2n1	E coli WT exp 52.0 (no result: Ecoli tolC)
CN(C)S(=O)(=O)c1ccc(N2CCCC2)c(C(=O)NC(c2ccccc2)c2ccccc2)c1	Cav32 inh -4.3 (no result: Ecoli tolC)
CCCOc1ccc(/C=N/NC(=O)C2CCCN2S(=O)(=O)c2ccc(Cl)cc2)cc1 (configuration not stated)	none (no result: Ecoli tolC)
S=C1SCN(Cc2ccccn2)CN1Cc1ccco1	E coli WT exp 71
CC(C)(C)C(=O)c1no[n+]([O-])c1/C(=N/O)C(C)(C)C	Cav32 inh -7.9
CS(=O)(=O)N(CC(O)CON=C1c2ccccc2-c2ccccc21)c1ccc(F)cc1 (configuration not stated)	none (no result: Ecoli tolC)
Cc1cccc(N2CCN(C(=O)c3ccc(CS(=O)(=O)c4ccccc4C)o3)CC2C)c1 (configuration not stated)	Cav32 inh -5.74
CCc1ccccc1NS(=O)(=O)c1ccc2[nH]cc(C(=O)NCC3CCCO3)c(=O)c2c1 (configuration not stated)	PostGolgi ctrl 41 (no result: Cav32 inh)
CN1C(C(=O)NCC2CC2)CC2Cn3c(nc4cc(Cl)c(Cl)cc43)C21 (configuration not stated)	none (no result: PostGolgi ctrl, PostGolgi yeast, E coli WT exp, Ecoli tolC)
Cc1nc2ccc(NC(=O)N3CCSCC3)cc2s1	PostGolgi ctrl 31
O=C(NCc1ccc2c(c1)OCO2)c1ccc(-c2ccc(Cl)cc2)o1	PostGolgi ctrl 70.3, Ecoli tolC 79.0
O=C1C=CC[C@H](/C=C/C[C@@H](O)C[C@H](O)CCc2ccccc2)O1	none (no result: PostGolgi ctrl, PostGolgi yeast, E coli WT exp, Ecoli tolC)
CCC(C)[C@H](NC(=O)NCc1ccccc1)C(=O)O (some centres not stated)	PostGolgi ctrl 45
c1ccc(-n2nnnc2SCc2cccc(CSc3nnnn3-c3ccccc3)n2)cc1	none (no result: PostGolgi ctrl, PostGolgi yeast, E coli WT exp, Ecoli tolC)
CSCCC(NC(=O)c1ccccc1)C(=O)OCC(=O)Nc1ccc(C)c(Cl)c1 (configuration not stated)	PostGolgi ctrl 31 (no result: Ecoli tolC)
Cn1c(-c2ccc(F)cc2)cnc1SCC(=O)Nc1ccccc1N1CCOCC1	none
Cn1c(SCC(=O)c2ccc(F)cc2)nnc1-c1cnccn1	PostGolgi ctrl 39
O=C(Nc1ccon1)c1csc2ccccc12	none
CC(C)Oc1ccc(CNC(=S)N/N=C/c2cccnc2)cc1	none (no result: Ecoli tolC)
Cc1ccc(CNC(=O)CSCC(=O)O)cc1	PostGolgi ctrl 41 (no result: Ecoli tolC)
CCOC(=O)C1=C(C)NC(=O)NC1/C(C)=C/c1ccccc1 (configuration not stated)	none
CCOc1ccc(CNC(=S)N/N=C\c2ccc([N+](=O)[O-])cc2)cc1	PostGolgi ctrl 40 (no result: Ecoli tolC)
CCOc1ccccc1N1C(=O)c2ccc(C(=O)Nc3cccnc3)cc2C1=O	Cav32 inh -2.9
CC(C)(C)c1cc(NCCCn2ccnc2)n2ncc(-c3ccc(Cl)cc3)c2n1	PostGolgi ctrl 93, PostGolgi yeast 58 (no result: Ecoli tolC)
CCCCN=C(C)c1c(O)c2ccccc2oc1=O	none
FC(F)(F)c1cc(-c2ccccc2)nc(NCc2cccnc2)n1	PostGolgi ctrl 34 (no result: Ecoli tolC)
COC(=O)Nc1ccc(S(=O)(=O)N2CCC(Cc3ccccc3)CC2)cc1	PostGolgi ctrl 35 (no result: Ecoli tolC)
Oc1c(C(Nc2ccccn2)c2ccccn2)ccc2cccnc12 (configuration not stated)	E coli WT exp 54 (no result: Cav32 inh)
CCOC(=O)c1ccc(NC(=O)NS(=O)(=O)c2ccc(C)cc2)cc1	none (no result: Cav32 inh)
COc1ccc(NC(=O)c2nc[nH]c2C(=O)Nc2ccccc2C)cc1	none
CCC(Sc1nc2ccccc2c2nc3ccccc3n12)C(=O)NCc1ccco1 (configuration not stated)	none (no result: Ecoli tolC, Cav32 inh)
Cc1ccc(/C=C/C2=NN(Cc3ccccc3Cl)C(=O)CC2)cc1	PostGolgi ctrl 41 (no result: Ecoli tolC)
Cc1cccc(NC(=O)CN2C(=O)COc3ccc(Cl)cc32)c1	none (no result: PostGolgi ctrl, PostGolgi yeast, E coli WT exp)
CCOc1ccc(N2CC(C(=O)Nc3ccc(F)cc3F)CC2=O)cc1 (configuration not stated)	none
CCOC(=O)N=S(=O)(Oc1ccc([N+](=O)[O-])cc1)c1ccc(Cl)cc1 (configuration not stated)	Cav32 inh -4.18 (no result: PostGolgi ctrl, PostGolgi yeast, E coli WT exp, Ecoli tolC)
Cc1ccc(C2=NN3C(C(=O)c4ccccc4)Oc4ccccc4C3C2)cc1 (configuration not stated)	PostGolgi ctrl 50, Cav32 inh -7.3 (no result: Ecoli tolC)
CSc1cccc(NC(=O)C(C)Sc2ccc(C)cc2)c1 (configuration not stated)	none (no result: Ecoli tolC, Cav32 inh)
COc1ccc(CC(=O)N2CCN(c3ccccn3)CC2)cc1OC	none
Cc1c(CN(C)CCc2ccccc2)c(=O)n(-c2ccccc2)n1C	none
Cn1cc(C(=O)c2ccc(Cl)cc2Cl)cc1C(=O)N/N=C(\N)COc1ccccc1	Cav32 inh -6.6 (no result: Ecoli tolC)
CCC(=O)Nc1cccc(C2=NOC3(C2)C[C@H](C(N)=O)N(C(=O)CC#N)C3)c1 (some centres not stated)	none (no result: PostGolgi ctrl, PostGolgi yeast, E coli WT exp, Ecoli tolC)
COc1ccccc1N1CCN(CC(O)c2ccc3cc[nH]c3c2)CC1 (configuration not stated)	PostGolgi yeast 39, Cav32 inh -5.6
Cc1ccnc(NS(=O)(=O)c2ccc(N)cc2)n1	none (no result: Ecoli tolC)
Cc1nn(Cc2ccccc2)c(C)c1NC(=O)c1cc(-c2cccs2)on1	Cav32 inh -4.8
C=C1CCC(C)C(C)(CCC2=CCOC2=O)C/C=C\C=C/1C(=O)O (configuration not stated)	Cav32 inh -3.9 (no result: PostGolgi ctrl, PostGolgi yeast, E coli WT exp, Ecoli tolC)
CC(=O)NCCC(=O)Nc1ccc(F)cc1C	PostGolgi ctrl 31.4 (no result: Ecoli tolC, Cav32 inh)
COc1cc(Cl)c(C)cc1NC(=O)COC(=O)c1cnc(C)cn1	none
COC(=O)c1sc(S(=O)(=O)N2CCCCC2C(=O)O)c(C(=O)OC)c1C (configuration not stated)	none (no result: Ecoli tolC)
O=C(Cc1c(O)c2ccccc2[nH]c1=O)N(Cc1ccccc1)Cc1ccccc1	PostGolgi yeast 36 (no result: Ecoli tolC)
COc1ccc(Cn2c(=O)sc3ccccc32)cc1	Ecoli tolC 61
Cn1cccc1/C=C1\CC(C(C)(C)C)C/C(=C\c2cccn2C)C1=O (configuration not stated)	Cav32 inh -9.1 (no result: Ecoli tolC)
COC(=O)c1cn(CC(=O)NC2CCCCCC2)c2ccccc12	none (no result: PostGolgi ctrl, PostGolgi yeast, E coli WT exp, Ecoli tolC)
